Bioassay records: PubChem, The Scripps Research Institute Molecular Screening Center
M5 antag: blocks acetylcholine activation of human M5 receptor | P08912 | CHO-hM5 cells, Fluo-8 calcium fluorescence, ACh EC80 | inhibition, % at 3 µM | 360,000 tested, 0.59% active;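 active means inhibition above a per-plate cutoff, the mean of that plate's test compounds plus 3 SD, cut at about 27% in these data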;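 further: 0% = acetylcholine EC80 with DMSO and 100% = DMSO without agonist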
CHRM4 PAM: CHRM4 positive allosteric modulation; P08173; CHO-K1 hM4/Gqi5, Fluo-8 calcium fluorescence, ACh EC20; 0% = ACh EC20, 100% = maximal ACh; activation, % at 3 µM; 360,000 tested, 0.4% active; AID 624126;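 active means activation above its plate's cutoff, the mean activation of sample wells plus 3 SD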
Target sequence (P08173 whole entry, looked up): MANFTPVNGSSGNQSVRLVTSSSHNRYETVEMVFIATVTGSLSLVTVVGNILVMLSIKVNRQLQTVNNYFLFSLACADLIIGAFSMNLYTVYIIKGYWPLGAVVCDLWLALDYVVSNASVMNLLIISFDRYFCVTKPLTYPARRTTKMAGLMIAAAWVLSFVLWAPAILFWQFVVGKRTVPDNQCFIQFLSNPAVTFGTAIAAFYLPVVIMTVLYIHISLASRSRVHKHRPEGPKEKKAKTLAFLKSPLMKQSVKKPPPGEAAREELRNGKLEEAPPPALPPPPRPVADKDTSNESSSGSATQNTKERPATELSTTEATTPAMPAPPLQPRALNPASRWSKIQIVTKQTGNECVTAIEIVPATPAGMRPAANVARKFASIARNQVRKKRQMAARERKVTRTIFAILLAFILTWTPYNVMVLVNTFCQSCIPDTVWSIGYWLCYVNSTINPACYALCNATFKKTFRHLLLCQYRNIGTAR
CHRM4 agonist: CHRM4 agonism in calcium assay | activation, % at 3 µM | AID 624127 | CHO-K1 hM4/Gqi5, Fluo-8 calcium fluorescence; vehicle 0%, full acetylcholine response 100% | 360,000 tested, 0.14% active | P08173;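 active means activation above the run mean over all test wells plus 3 SD, cut at about 32% in these data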;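 further: peak over basal fluorescence ratio per well then scaled between controls; 0% = DMSO wells and 100% = acetylcholine at EC100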
CHRM4 antagonist: CHRM4 antagonism in calcium assay; 360,000 tested, 0.73% active; CHO-hM4 cells, ACh EC80, Fluo-8 calcium fluorescence; inhibition, % at 3 µM; P08173;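 active means inhibition above its plate's cutoff, the mean inhibition of sample wells plus 3 SD, cut at about 27% in these data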;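 further: 0% = acetylcholine EC80 with DMSO and 100% = DMSO without agonist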
CHRM5 PAM: potentiates acetylcholine response at human M5 receptor; P08912; AID 624038; CHO-K1 hM5, Fluo-8 calcium, ACh EC20 PAM; 0% = ACh EC20, 100% = ACh EC100; 360,000 tested, 0.3% active; activation, % at 3 µM;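 active means activation above the run cutoff, the mean activation of all test compounds plus 3 SD, cut at about 18% in these data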
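Assay system: CHO-K1 hM5 cells / Incubation: Fluo-8 loading 80 min at 37 °C plus 30 min room temperature / Technique: Fluo-8 calcium dye fluorescence, kinetic read / Repeats: single replicate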
M5 ag: CHRM5 agonism in calcium assay | P08912 | CHO-K1 hM5 cells, Fluo-8 calcium fluorescence; 0% DMSO wells, 100% maximal acetylcholine response | activation, % at 3 µM | 360,000 tested, 0.19% active;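 active means activation above the run's mean over test compounds plus 3 SD, cut at about 23% in these data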;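 further: signal is peak over basal fluorescence ratio across the kinetic read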
The depositor's hits bear a star; ! = repeats disagree. Rows were chosen to be rich in hits. Some 1.8% of all compounds tested hit in one or more screens of this group.

C=CCC[C@H](Cc1ccc(F)cc1)C(=O)OC[C@H](Cc1c[nH]c2ccccc12)NC(=O)[C@H](CC=C)CC(=O)NCCO was read as M5 antag 13, CHRM4 PAM 0, CHRM4 agonist 18, CHRM4 antagonist 30*, CHRM5 PAM -16 and M5 ag 2.
Screening Oc1ccc(Cl)cc1C1=NNC(c2cc(Br)cc3c2OCOC3)C1 (stereo not drawn) returned M5 antag -2, CHRM4 PAM 0, CHRM4 agonist 0, CHRM4 antagonist -1, CHRM5 PAM 21* and M5 ag 4.
For CCOC(=O)N1CCN(C(=O)COC(=O)COc2c(C)cc(C)cc2C)CC1 the results were M5 antag 5, CHRM4 PAM 24*, CHRM4 agonist 1, CHRM4 antagonist -15, CHRM5 PAM 4 and M5 ag 1.
For NC(=O)C1CCN(S(=O)(=O)c2cc3c4c(c2)CCN4C(=O)CC3)CC1 the results were M5 antag 3, CHRM4 PAM 1, CHRM4 agonist 0, CHRM4 antagonist 3, CHRM5 PAM 3 and M5 ag 0.
O=[N+]([O-])c1ccc(C=CC=Cc2ccccc2)cc1 was read as M5 antag 8, CHRM4 PAM 6, CHRM4 agonist 1, CHRM4 antagonist 4, CHRM5 PAM -2 and M5 ag 1.
For CCCCCCCCCCCCCCCC[n+]1ccccc1 the results were M5 antag 86*, CHRM4 PAM -16, CHRM4 agonist 0, CHRM4 antagonist 45*, CHRM5 PAM -19 and M5 ag -2.
Screening C[C@H](CO)N1C[C@H](C)[C@@H](CN(C)Cc2ccc(Oc3ccccc3)cc2)OCc2cnnn2CCCC1=O returned M5 antag -8, CHRM4 PAM -1, CHRM4 agonist 1, CHRM4 antagonist -7, CHRM5 PAM 9 and M5 ag -1.
`CNC(=O)C(=O)Nc1nc(C23CC4CC(CC(C4)C2)C3)cs1` gave M5 antag -9, CHRM4 PAM 3, CHRM4 agonist 1, CHRM4 antagonist 1, CHRM5 PAM 19* and M5 ag -4.
CCN1/C(=C\C(=S)Nc2ccccc2)Sc2ccccc21 was read as M5 antag 13, CHRM4 PAM -4, CHRM4 agonist 3, CHRM4 antagonist 3, CHRM5 PAM -6 and M5 ag 1.
Screening CC(=O)/C(C[N+]1(C)CCCCC1)=N\O returned M5 antag 43*, CHRM4 PAM -17, CHRM4 agonist 1, CHRM4 antagonist 34*, CHRM5 PAM -23 and M5 ag -8.
Screening CCCCN1C(=O)C(=O)N(CC(=O)Nc2cc(Cl)ccc2OC)C1=O returned M5 antag -11, CHRM4 PAM 24*, CHRM4 agonist 3, CHRM4 antagonist -17, CHRM5 PAM 7 and M5 ag 7.
`O=C(NC1CCCc2ccccc21)c1ccccc1OC(F)F` (stereo not drawn) gave M5 antag 3, CHRM4 PAM -6, CHRM4 agonist 3, CHRM4 antagonist -2, CHRM5 PAM 5 and M5 ag -7.
CCOc1ccc2nc(NC(=O)CN3C(=O)NC4(CCCC4)C3=O)sc2c1 was read as M5 antag 3, CHRM4 PAM 3, CHRM4 agonist 1, CHRM4 antagonist -20, CHRM5 PAM -4 and M5 ag 0.
Screening O=C(CCC1CCCC1)NCc1cccs1 returned M5 antag -1, CHRM4 PAM 20*, CHRM4 agonist 0, CHRM4 antagonist 21, CHRM5 PAM 2 and M5 ag -2.
`COc1ccc(OC)c(CCNC(=O)c2cccc(NC3=NC4CS(=O)(=O)CC4S3)c2)c1` (stereo not drawn) gave M5 antag 1, CHRM4 PAM 5, CHRM4 agonist 0, CHRM4 antagonist 1, CHRM5 PAM -1 and M5 ag 2.
